Test results reported in ChEMBL document CHEMBL3525985, “Regiospecificity and stereospecificity of human UDP-glucuronosyltransferases in the glucuronidation of estriol, 16-epiestriol, 17-epiestriol, and 13-epiestradiol” (Drug Metab Dispos, 2013).

What was measured:
[1] = target: T1, UDP-glucuronosyltransferase 1A10 (Homo sapiens, UniProt Q9HAW8); assay: Drug level assessed as recombinant human C-terminal His-tagged UGT1A10-mediated compound formation from 200 uM estriol after 15 to 60 mins by […] analysis in presence of UDPGA; assay type: ADME; conditions: recombinant enzyme
T1 sequence (Q9HAW8 whole entry): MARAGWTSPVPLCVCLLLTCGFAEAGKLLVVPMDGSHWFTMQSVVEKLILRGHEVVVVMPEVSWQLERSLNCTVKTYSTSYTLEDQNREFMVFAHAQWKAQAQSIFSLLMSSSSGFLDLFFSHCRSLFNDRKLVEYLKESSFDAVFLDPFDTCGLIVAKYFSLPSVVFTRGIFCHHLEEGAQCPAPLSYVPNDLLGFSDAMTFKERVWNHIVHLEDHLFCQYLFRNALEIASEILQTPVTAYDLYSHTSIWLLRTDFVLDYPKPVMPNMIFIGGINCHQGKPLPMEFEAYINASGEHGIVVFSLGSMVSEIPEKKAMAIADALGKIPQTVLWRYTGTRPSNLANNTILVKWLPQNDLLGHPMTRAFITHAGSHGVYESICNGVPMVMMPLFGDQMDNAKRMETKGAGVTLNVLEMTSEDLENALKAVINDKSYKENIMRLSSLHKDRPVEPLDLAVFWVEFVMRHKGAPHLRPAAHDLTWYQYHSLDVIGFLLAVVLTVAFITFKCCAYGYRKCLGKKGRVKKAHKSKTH
Method in brief: (§1)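 UGT-enriched insect cell membranes (5 or 50 µg) in 50 mM phosphate pH 7.4, 10 mM MgCl2, 5 mM UDPGA; substrate 200 µM in DMSO (10% final); 15–60 min at 37°C; stopped with perchloric acid, on ice, centrifuged; glucuronides resolved by HPLC. Triplicates, no-UDPGA controls; rates normalized to relative UGT expression; substrate consumption ≤10%.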

[2] = test system: UGT2A2 (Homo sapiens); assay: Drug level assessed as recombinant human C-terminal His-tagged UGT2A2-mediated compound formation from at 200 uM 13-epiestradiol after 15 to 60 mins by HPLC analysis in presence of UDPGA; conditions: recombinant enzyme
[3] = target: T2, UDP-glucuronosyltransferase 2B7 (Homo sapiens, UniProt P16662); assay: Drug level assessed as recombinant human C-terminal His-tagged UGT2B7-mediated compound formation from 200 uM 17-epiestriol after 15 to 60 mins by HPLC analysis in presence of UDPGA; assay type: ADME; conditions: recombinant enzyme; method in brief: as §1
T2 sequence (P16662 whole entry): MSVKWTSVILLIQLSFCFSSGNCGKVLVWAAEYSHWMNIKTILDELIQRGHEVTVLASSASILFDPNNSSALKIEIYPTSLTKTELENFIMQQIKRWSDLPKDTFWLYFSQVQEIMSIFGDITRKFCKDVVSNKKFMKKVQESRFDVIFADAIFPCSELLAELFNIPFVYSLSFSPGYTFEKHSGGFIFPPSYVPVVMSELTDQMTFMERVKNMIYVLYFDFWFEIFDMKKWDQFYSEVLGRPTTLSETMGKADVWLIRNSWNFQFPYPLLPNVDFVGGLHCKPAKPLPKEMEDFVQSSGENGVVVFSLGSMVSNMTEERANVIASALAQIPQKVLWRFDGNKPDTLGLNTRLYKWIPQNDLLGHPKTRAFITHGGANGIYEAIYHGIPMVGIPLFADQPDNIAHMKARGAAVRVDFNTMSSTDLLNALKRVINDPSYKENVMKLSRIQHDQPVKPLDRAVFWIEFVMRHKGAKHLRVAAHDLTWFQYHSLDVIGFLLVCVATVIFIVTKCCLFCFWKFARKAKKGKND

[4] = target: T2, UDP-glucuronosyltransferase 2B7; assay: Drug level assessed as recombinant human C-terminal His-tagged UGT2B7-mediated compound formation from 4 mg 17-epiestriol after 5 hrs by NMR spectroscopic analysis in presence of UDPGA; assay type: ADME; conditions: recombinant enzyme
Method in brief: (§2)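 Preparative biosynthesis: 4 mg 17-epiestriol or 8 mg 16-epiestriol with UGT2B7-enriched insect cell homogenate in 50 mM phosphate pH 7.4, 10 mM MgCl2, 50 mM UDPGA, 10% DMSO. Glucuronides fractionated by HPLC (0.1% HCOOH replacing phosphate, UV 280 nm), concentrated, lyophilized, then examined by NMR.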

[5] = target: T1, UDP-glucuronosyltransferase 1A10; assay: Drug level assessed as recombinant human C-terminal His-tagged UGT1A10-mediated compound formation from 200 uM 16-epiestriol after 15 to 60 mins by […] analysis in presence of UDPGA; assay type: ADME; conditions: recombinant enzyme; method in brief: as §1
[6] = target: T2, UDP-glucuronosyltransferase 2B7; assay: Drug level assessed as recombinant human C-terminal His-tagged UGT2B7-mediated compound formation from 8 mg 16-epiestriol after 5 hrs by NMR spectroscopic analysis in presence of UDPGA; assay type: ADME; conditions: recombinant enzyme; method in brief: as §2
[7] = test system: [H][C@@]12CCc3cc(O)ccc3[C@@]1([H])CC[C@]1(C)[C@H](O)[C@H](O)C[C@@]21[H]; assay: Drug metabolism assessed as human UGT1A10 F93G mutant-mediated 17-epiestriol-3-glucuronide formation after 15 to 60 mins by Michaelis-Menten equation analysis in presence of UDPGA; assay type: ADME
Method in brief: (§3)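 UGT-enriched insect cell membranes (5 or 50 µg) were incubated with 0.2–300 µM aglycone in DMSO (10% final), 5 mM UDPGA, 10 mM MgCl2 and 50 mM phosphate pH 7.4 at 37°C. Reactions were stopped with perchloric acid and glucuronides measured by HPLC. Assays were in triplicate with substrate consumption ≤10%, rates normalized to relative UGT expression, and kinetics fitted to Michaelis-Menten.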

[8] = test system: C[C@]12CC[C@@H]3c4ccc(O)cc4CC[C@H]3[C@@H]1C[C@H](O)[C@@H]2O; assay: Drug metabolism assessed as human UGT1A10 F93G mutant-mediated 16-epiestriol-3-glucuronide formation after 15 to 60 mins by Michaelis-Menten equation analysis in presence of UDPGA; assay type: ADME; method in brief: as §3
[9] = test system: C[C@]12CC[C@@H]3c4ccc(O)cc4CC[C@H]3[C@@H]1C[C@@H](O)[C@@H]2O; assay: Drug metabolism assessed as human UGT1A10 F93G mutant-mediated estriol-3-glucuronide formation after 15 to 60 mins by Michaelis-Menten equation analysis in presence of UDPGA; assay type: ADME; method in brief: as §3
[10] = substrate: C[C@]12CC[C@@H]3c4ccc(O)cc4CC[C@H]3[C@@H]1C[C@H](O)[C@@H]2O; assay: Drug metabolism assessed as recombinant human C-terminal His-tagged UGT2B7-mediated 16-epiestriol-16-glucuronide formation after 15 to 60 mins by Michaelis-Menten equation analysis in presence of UDPGA; assay type: ADME
Method in brief: (§4)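 For kinetics, the aglycone ranged from 0.2 to 300 μM in DMSO (10% final) with 5 mM UDPGA, 10 mM MgCl₂ and 50 mM phosphate pH 7.4. Enzyme was UGT-enriched insect cell membranes. Incubation was 15–60 min at 37°C, in triplicate, keeping substrate consumption ≤10%. Products were measured by HPLC and fitted to Michaelis-Menten. Rates were normalized to expression level.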

[11] = substrate: C[C@]12CC[C@@H]3c4ccc(O)cc4CC[C@H]3[C@@H]1C[C@@H](O)[C@@H]2O; assay: Drug metabolism assessed as recombinant human C-terminal His-tagged UGT2B7-mediated estriol-16-glucuronide formation after 15 to 60 mins by Michaelis-Menten equation analysis in presence of UDPGA; assay type: ADME
Method in brief: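 Kinetics with His-tagged UGT-enriched insect-cell membranes (5 or 50 µg): aglycone 0.2–300 µM in 10% DMSO, 5 mM UDPGA, 10 mM MgCl₂, 50 mM phosphate pH 7.4, 15–60 min at 37°C. Substrate consumption kept at or below 10%. Glucuronides quantified by HPLC in triplicate, rates normalized to expression, and data fitted to Michaelis-Menten.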

[12] = substrate: [H][C@@]12CCc3cc(O)ccc3[C@@]1([H])CC[C@]1(C)[C@H](O)[C@H](O)C[C@@]21[H]; assay: Drug metabolism assessed as recombinant human C-terminal His-tagged UGT2B7-mediated 17-epiestriol-16-glucuronide formation after 15 to 60 mins by Michaelis-Menten equation analysis in presence of UDPGA; assay type: ADME; method in brief: as §3
[13] = substrate: C[C@]12CC[C@@H]3c4ccc(O)cc4CC[C@H]3[C@@H]1C[C@H](O)[C@@H]2O; assay: Drug metabolism assessed as recombinant human C-terminal His-tagged UGT1A10-mediated 16-epiestriol-3-glucuronide formation after 15 to 60 mins by Michaelis-Menten equation analysis in presence of UDPGA; assay type: ADME; method in brief: as §4
[14] = substrate: [H][C@@]12CCc3cc(O)ccc3[C@@]1([H])CC[C@]1(C)[C@H](O)[C@H](O)C[C@@]21[H]; assay: Drug metabolism assessed as recombinant human C-terminal His-tagged UGT1A10-mediated 17-epiestriol-3-glucuronide formation after 15 to 60 mins by Michaelis-Menten equation analysis in presence of UDPGA; assay type: ADME; method in brief: as §3
[15] = substrate: C[C@]12CC[C@@H]3c4ccc(O)cc4CC[C@H]3[C@@H]1C[C@@H](O)[C@@H]2O; assay: Drug metabolism assessed as recombinant human C-terminal His-tagged UGT1A10-mediated estriol-3-glucuronide formation after 15 to 60 mins by Michaelis-Menten equation analysis in presence of UDPGA; assay type: ADME; method in brief: as §4

C[C@]12CC[C@@H]3c4ccc(O[C@@H]5O[C@H](C(=O)O)[C@@H](O)[C@H](O)[C@H]5O)cc4CC[C@H]3[C@@H]1C[C@@H](O)[C@@H]2O
Drug metabolism [1]: metabolite_detected

C[C@]12CC[C@@H]3c4ccc(O)cc4CC[C@H]3[C@@H]1C[C@@H](O)[C@@H]2O[C@@H]1O[C@H](C(=O)O)[C@@H](O)[C@H](O)[C@H]1O
Drug metabolism [1]: metabolite_detected

C[C@]12CC[C@@H]3c4ccc(O)cc4CC[C@H]3[C@@H]1C[C@@H](O[C@@H]1O[C@H](C(=O)O)[C@@H](O)[C@H](O)[C@H]1O)[C@@H]2O
Drug metabolism [1]: metabolite_detected

C[C@@]12CC[C@@H]3c4ccc(O)cc4CC[C@H]3[C@@H]1CC[C@@H]2O[C@@H]1O[C@H](C(=O)O)[C@@H](O)[C@H](O)[C@H]1O
Drug metabolism [2]: metabolite_detected

C[C@]12CC[C@@H]3c4ccc(O)cc4CC[C@H]3[C@@H]1C[C@@H](O[C@@H]1O[C@H](C(=O)O)[C@@H](O)[C@H](O)[C@H]1O)[C@H]2O
Drug metabolism [3]: metabolite_not_detected

C[C@]12CC[C@@H]3c4ccc(O[C@@H]5O[C@H](C(=O)O)[C@@H](O)[C@H](O)[C@H]5O)cc4CC[C@H]3[C@@H]1C[C@@H](O)[C@H]2O
Drug metabolism [3]: metabolite_detected

C[C@]12CC[C@@H]3c4ccc(O)cc4CC[C@H]3[C@@H]1C[C@@H](O)[C@H]2O[C@@H]1O[C@H](C(=O)O)[C@@H](O)[C@H](O)[C@H]1O
Drug metabolism [3]: metabolite_detected
Drug metabolism [4]: metabolite_detected

C[C@]12CC[C@@H]3c4ccc(O[C@@H]5O[C@H](C(=O)O)[C@@H](O)[C@H](O)[C@H]5O)cc4CC[C@H]3[C@@H]1C[C@H](O)[C@@H]2O
Drug metabolism [5]: metabolite_detected

C[C@]12CC[C@@H]3c4ccc(O)cc4CC[C@H]3[C@@H]1C[C@H](O[C@@H]1O[C@H](C(=O)O)[C@@H](O)[C@H](O)[C@H]1O)[C@@H]2O
Drug metabolism [5]: metabolite_detected
Drug metabolism [6]: metabolite_detected

C[C@]12CC[C@@H]3c4ccc(O)cc4CC[C@H]3[C@@H]1C[C@H](O)[C@@H]2O[C@@H]1O[C@H](C(=O)O)[C@@H](O)[C@H](O)[C@H]1O
Drug metabolism [5]: metabolite_detected
Drug metabolism [6]: metabolite_detected

UDP-glucuronosyltransferase 1A10 (Homo sapiens; F93G)
Km [7]: 51.1 µM
Vmax [7]: 0.00571 µmol/min/mg
Km [8]: 186 µM
Vmax [8]: 0.00225 µmol/min/mg
Km [9]: 230 µM
Vmax [9]: 0.00754 µmol/min/mg

B1: UDP-glucuronosyltransferase 2B7 (Homo sapiens) (protein)
chain: MSVKWTSVILLIQLSFCFSSGNCGKVLVWAAEYSHWMNIKTILDELIQRGHEVTVLASSASILFDPNNSSALKIEIYPTSLTKTELENFIMQQIKRWSDLPKDTFWLYFSQVQEIMSIFGDITRKFCKDVVSNKKFMKKVQESRFDVIFADAIFPCSELLAELFNIPFVYSLSFSPGYTFEKHSGGFIFPPSYVPVVMSELTDQMTFMERVKNMIYVLYFDFWFEIFDMKKWDQFYSEVLGRPTTLSETMGKADVWLIRNSWNFQFPYPLLPNVDFVGGLHCKPAKPLPKEMEDFVQSSGENGVVVFSLGSMVSNMTEERANVIASALAQIPQKVLWRFDGNKPDTLGLNTRLYKWIPQNDLLGHPKTRAFITHGGANGIYEAIYHGIPMVGIPLFADQPDNIAHMKARGAAVRVDFNTMSSTDLLNALKRVINDPSYKENVMKLSRIQHDQPVKPLDRAVFWIEFVMRHKGAKHLRVAAHDLTWFQYHSLDVIGFLLVCVATVIFIVTKCCLFCFWKFARKAKKGKND
Km [10]: 38.4 µM
Vmax [10]: 0.00387 µmol/min/mg
Km [11]: 10.3 µM
Vmax [11]: 0.00151 µmol/min/mg
Km [12]: 0.6 µM
Vmax [12]: 0.00082 µmol/min/mg

B2: UDP-glucuronosyltransferase 1A10 (Homo sapiens) (protein)
chain: MARAGWTSPVPLCVCLLLTCGFAEAGKLLVVPMDGSHWFTMQSVVEKLILRGHEVVVVMPEVSWQLERSLNCTVKTYSTSYTLEDQNREFMVFAHAQWKAQAQSIFSLLMSSSSGFLDLFFSHCRSLFNDRKLVEYLKESSFDAVFLDPFDTCGLIVAKYFSLPSVVFTRGIFCHHLEEGAQCPAPLSYVPNDLLGFSDAMTFKERVWNHIVHLEDHLFCQYLFRNALEIASEILQTPVTAYDLYSHTSIWLLRTDFVLDYPKPVMPNMIFIGGINCHQGKPLPMEFEAYINASGEHGIVVFSLGSMVSEIPEKKAMAIADALGKIPQTVLWRYTGTRPSNLANNTILVKWLPQNDLLGHPMTRAFITHAGSHGVYESICNGVPMVMMPLFGDQMDNAKRMETKGAGVTLNVLEMTSEDLENALKAVINDKSYKENIMRLSSLHKDRPVEPLDLAVFWVEFVMRHKGAPHLRPAAHDLTWYQYHSLDVIGFLLAVVLTVAFITFKCCAYGYRKCLGKKGRVKKAHKSKTH
Km [13]: 59.8 µM
Vmax [13]: 0.0077 µmol/min/mg
Km [14]: 337 µM
Vmax [14]: 0.000958 µmol/min/mg
Km [15]: 68.4 µM
Vmax [15]: 0.0012 µmol/min/mg
